HIV Env fusion – HIV envelope-mediated fusion inhibition; 1.1% of 360,000 active; AID 651610; HeLa-JRFL Env/CEM21 cell fusion, luciferase; inhibition, % at 12.3 µM;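 active = mean replicate inhibition score of at least 50 and every replicate individually at or above 50; inconclusive = only one of the two criteria met; inactive = mean below 50 and not all replicates reaching 50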;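 note: 0% = plate neutral controls and 100% = maraviroc near 300 nM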
S100A4 MyoIIA – S100A4-myosin IIA interaction inhibition. S100A4/TAMRA-MyoIIA peptide fluorescence polarization. AID 652163. inhibition, % at 10.7 µM. 0.14% of 360,000 active;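 active = mean inhibition of at least 70% across replicates, with every replicate also reaching that level; inconclusive = mean inhibition reaches 70% but some replicates fall short; inactive = mean inhibition below 70%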
Target sequence (P26447 whole entry, looked up): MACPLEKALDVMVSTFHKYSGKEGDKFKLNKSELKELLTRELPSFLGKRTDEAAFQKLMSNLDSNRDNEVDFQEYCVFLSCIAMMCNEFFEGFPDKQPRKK
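Test system: S100A4 monomer protein; Medium: HEPES pH 7.2 with CaCl2, KCl, NaCl, DTT, Triton; Probe or stimulus: TAMRA-labelled myosin IIA heavy-chain peptide probe, 5 nM; Doses: one dose per compound; Times: polarization read 5 min after assay mix addition, stable 5–60 min; Benchmarks: neutral control DMSO, positive control TFP.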
FGF22 binding – FGF22 (human) thermal shift binding | recombinant FGF22 thermal shift, SYPRO orange fluorescence; percent of sucrose octasulfate shift, DMSO zero | AID 651658 | 1.5% of 340,000 active | activity (Tm shift, normalised), % at 9.99 µM;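 active = mean Tm shift, scaled 0 neutral to 100 positive control, at about 1.3% or above, every replicate too, limit read from the data; inconclusive = no clear call, values can overlap the other calls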
Target sequence (Q9HCT0 whole entry, looked up): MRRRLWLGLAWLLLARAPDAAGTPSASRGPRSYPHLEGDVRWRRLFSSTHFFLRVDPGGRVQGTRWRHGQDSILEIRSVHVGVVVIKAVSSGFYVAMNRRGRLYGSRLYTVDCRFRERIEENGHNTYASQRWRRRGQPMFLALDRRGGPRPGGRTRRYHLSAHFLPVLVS
E-sel inducer – E-selectin induction on HUVECs; P16581; HUVEC E-selectin immunofluorescence imaging; normalized: neutral wells 0, TNF-alpha wells 100; activation, % at 7.58 µM; 0.37% of 260,000 active; AID 686992;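 active = mean E-selectin-positive cell signal at least 10% of the positive control, reached in at least 60% of replicates, without over 20% cell loss; inconclusive = no rule given, readout overlaps actives, possibly toxicity-flagged; inactive = the rest, including those meeting only one limit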
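Read-out basis: % PE-positive cells; Test system: HUVEC primary endothelial cells; Technique: immunofluorescence imaging; Dosing: single-point compound dose.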
CFTR F508del cor – correctors of CFTR F508del function in bronchial epithelial cells; activity (quench increase), % at 7.58 µM; 0.36% of 350,000 active; AID 720511; CFBE cells, YFP halide quenching; stimulated with forskolin plus potentiator P3; % fluorescence drop versus neutral controls;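 active = mean added fluorescence quench of at least 8% versus neutral control, with both replicates also reaching 8%; inconclusive = only one of the mean or replicate conditions met; inactive = mean below 8% and not both replicates reaching 8%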;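 note: cells transiently co-express mutant CFTR-F508del with the halide-sensitive YFP; corrector assay measuring rescue of mutant channel to the surface after 24 h compound exposure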
Active calls of the source: *; ! = not confirmed by another sample; [ ] = another dose, or the depositor's remark. Only some compounds are listed: those with a hit (about 2.7% of all), similar ones and a draw of the others.

How did CC(C)Cn1c(SCC(=O)NC2CC2)nc2ccccc21 do in these assays?
HIV Env fusion: 95*; S100A4 MyoIIA: 0; FGF22 binding: 43; E-sel inducer: 1; CFTR F508del cor: -1

Results for CCc1nc(N)nc(N)c1-c1ccc(Cl)c([N+](=O)[O-])c1 ?
HIV Env fusion: 6; S100A4 MyoIIA: 11; FGF22 binding: 0; E-sel inducer: 0; CFTR F508del cor: 9.1*

What do the screens show for `COc1ccccc1OCCNC(=O)CCNC(=O)c1ccccc1OC`?
HIV Env fusion: 4; S100A4 MyoIIA: -1; FGF22 binding: 0; E-sel inducer: 0; CFTR F508del cor: 24*

How did COc1ccc([C@H]2CC(=O)C=C(c3ccc(OC)cc3OC)C2)cc1 do in these assays?
HIV Env fusion: 12; S100A4 MyoIIA: -26; FGF22 binding: 0; E-sel inducer: 0; CFTR F508del cor: 11*

How did Cc1ccc(S(=O)(=O)N2C[C@H]3[C@H]4C(=O)N(Cc5ccccc5)C(=O)[C@H]4CC(=O)[C@H]3[C@@H]2c2ccccc2Cl)cc1 do in these assays?
HIV Env fusion: 60*; S100A4 MyoIIA: 0; FGF22 binding: 0; E-sel inducer: 0; CFTR F508del cor: 0

What do the screens show for `CC(=O)NS(=O)(=O)c1ccc(NC(=O)c2ccc(-n3nc(C)cc3C)cc2)cc1`?
HIV Env fusion: -10; S100A4 MyoIIA: -4; FGF22 binding: 43*; E-sel inducer: -1; CFTR F508del cor: 2

What do the screens show for `C[C@H]1CN([C@@H](C)CO)C(=O)c2cccc(NC(=O)NC3CCCCC3)c2O[C@H]1CN(C)Cc1ccc(C(=O)Nc2ccccc2N)cc1`?
S100A4 MyoIIA: 5; FGF22 binding: 0; CFTR F508del cor: -2

What do the screens show for `COc1ccc(S(=O)(=O)Nc2ccc3c(c2)CC(=O)N([C@H](C)CO)C[C@H](C)[C@H](CN(C)C(=O)NC2CCCCC2)O3)cc1`?
HIV Env fusion: -11[16.7 µM]; S100A4 MyoIIA: 13; FGF22 binding: 0; E-sel inducer: 76*; CFTR F508del cor: -2

How did COCC(=O)Nc1ccc2c(c1)OC[C@@H](C)N(C(=O)NC(C)C)C[C@@H](C)[C@H](OC)CN(C)C2=O do in these assays?
HIV Env fusion: 9[16.7 µM]; S100A4 MyoIIA: -4; FGF22 binding: 0; E-sel inducer: 0; CFTR F508del cor: -3

Results for COc1ccc2c3c(n(C)c2c1)[C@H](CO)N(C(=O)Nc1ccc(F)cc1)CC31CCN(C)CC1 ?
S100A4 MyoIIA: -11; FGF22 binding: 0; E-sel inducer: 0; CFTR F508del cor: 4

What do the screens show for `Cc1ccc(S(=O)(=O)CCSC(=N)N)cc1`?
HIV Env fusion: 11; S100A4 MyoIIA: 7; FGF22 binding: 44*; CFTR F508del cor: -9

What do the screens show for `CN1CCN(C(=O)C[C@H]2CC[C@H](NC(=O)c3ccc4c(c3)OCO4)[C@@H](CO)O2)CC1`?
HIV Env fusion: 15[16.7 µM]; S100A4 MyoIIA: 2; FGF22 binding: 0; E-sel inducer: 0; CFTR F508del cor: -1

How did Cc1ccc(C(=O)Nc2c(C)cc(-c3ccccc3)oc2=O)cc1 do in these assays?
HIV Env fusion: -19; S100A4 MyoIIA: -1; FGF22 binding: 43*; E-sel inducer: 4; CFTR F508del cor: -1

How did C[C@H]1CN([C@@H](C)CO)C(=O)c2cc(C#CCN(C)C)cnc2O[C@H]1CN(C)C(=O)c1cnccn1 do in these assays?
S100A4 MyoIIA: 1; FGF22 binding: 0; E-sel inducer: 0; CFTR F508del cor: 1

What do the screens show for `O=C(CC1CCCCC1)NCCOc1ccccc1`?
HIV Env fusion: 11

Results for O=C(Nc1ccccc1N1CCCCC1)C1=COCCO1 ?
S100A4 MyoIIA: -3; FGF22 binding: 0; E-sel inducer: 35*; CFTR F508del cor: -2

What do the screens show for `COc1ccc(NC(=O)N2CCN(c3ccc([N+](=O)[O-])cc3)CC2)cc1`?
HIV Env fusion: 36; S100A4 MyoIIA: -2; FGF22 binding: 43*; E-sel inducer: 5; CFTR F508del cor: -2

How did COc1ccc(C(=O)NCC(=O)N2CCN(c3ncccn3)CC2)cc1OC do in these assays?
HIV Env fusion: 7; S100A4 MyoIIA: 0; FGF22 binding: 0; CFTR F508del cor: 1

What do the screens show for `COc1cccc(CN(C(=O)Cc2c[nH]c3ccccc23)C(C(=O)NC2CCCCC2)c2cccs2)c1` (configuration not stated)?
HIV Env fusion: 91*; E-sel inducer: -2

How did COc1ccc(C(=O)c2c[nH]cc2-c2ccccc2)cc1 do in these assays?
HIV Env fusion: 3; S100A4 MyoIIA: -6; FGF22 binding: 0

Results for CC1CCC(C(C)C)C(OC(=O)Cn2c(-c3ccc(Br)cc3)[n+](C)c3ccccc32)C1 (configuration not stated) ?
HIV Env fusion: 58*!; S100A4 MyoIIA: 0; FGF22 binding: 0; E-sel inducer: -5; CFTR F508del cor: 1

What do the screens show for `Cc1ccc(NS(=O)(=O)c2ccc(C(=O)OCC(=O)Nc3cc(C)on3)cc2)cc1`?
HIV Env fusion: 29; S100A4 MyoIIA: -3; FGF22 binding: 43*; CFTR F508del cor: -3

What do the screens show for `O=C(CN1C(=O)c2ccccc2S1(=O)=O)NCc1ccccc1Cl`?
HIV Env fusion: 10; S100A4 MyoIIA: 3; FGF22 binding: 0; CFTR F508del cor: -3

What do the screens show for `CCC(=O)N1C[C@@H](O)COC[C@H]2O[C@H](CC(=O)NCc3ccccc3Cl)CC[C@@H]21`?
S100A4 MyoIIA: -15; FGF22 binding: 0; E-sel inducer: 0; CFTR F508del cor: 0

What do the screens show for `C[C@H]1CN([C@@H](C)CO)C(=O)Cc2cc(NC(=O)C3CCCCC3)ccc2O[C@@H]1CN(C)S(=O)(=O)c1ccc(F)cc1`?
S100A4 MyoIIA: 0; FGF22 binding: 0; E-sel inducer: 0; CFTR F508del cor: 1

What do the screens show for `O=C(CCCn1c(=O)c2sccc2n(CC(=O)NCc2ccco2)c1=O)NCc1ccco1`?
HIV Env fusion: -5

Results for Cc1ccc(C(=O)CN2C(=O)c3ccccc3S2(=O)=O)cc1 ?
HIV Env fusion: 78*; S100A4 MyoIIA: 2; FGF22 binding: 0; CFTR F508del cor: -2

What do the screens show for `CC(=O)NC[C@H]1[C@H](c2ccc(C3=CCCCC3)cc2)[C@H](CO)N1C(=O)NC(C)C`?
E-sel inducer: 0; CFTR F508del cor: 1

Results for O=C(CC(C(=O)O)P(=O)(c1ccccc1)c1ccccc1)c1ccccc1 (configuration not stated) ?
HIV Env fusion: -4; S100A4 MyoIIA: -3; FGF22 binding: 43*; E-sel inducer: 1; CFTR F508del cor: -3
